# Laboratory results as given in PMC8554411 (Pharmacology Research & Perspectives, 2021).
# Values joined by “and” are separate entries in the source; they are usually repeats but may differ in a detail not shown here. Identical values can stand only once.
# How the values were obtained:
# mu opioid receptor [1] = biological target: mu opioid receptor (Rattus norvegicus, UniProt P33535); assay type: in vivo
# human mu opioid receptor [2] = biological target: T1, human mu opioid receptor (Homo sapiens, UniProt P35372); assay type: cell-based
# T1 sequence (P35372 whole entry): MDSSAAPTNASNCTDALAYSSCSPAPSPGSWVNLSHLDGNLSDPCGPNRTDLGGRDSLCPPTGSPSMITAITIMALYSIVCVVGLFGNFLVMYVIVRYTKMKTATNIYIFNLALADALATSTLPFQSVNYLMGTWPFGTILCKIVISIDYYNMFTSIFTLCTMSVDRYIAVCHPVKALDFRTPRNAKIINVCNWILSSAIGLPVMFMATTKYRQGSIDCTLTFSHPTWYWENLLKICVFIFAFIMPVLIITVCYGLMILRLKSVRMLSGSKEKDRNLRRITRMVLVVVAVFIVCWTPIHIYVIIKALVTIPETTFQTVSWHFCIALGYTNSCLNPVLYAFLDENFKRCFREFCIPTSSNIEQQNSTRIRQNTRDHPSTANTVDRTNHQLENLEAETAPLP
# human mu opioid receptor [3] = biological target: T1, human mu opioid receptor; experiment: cell-based; conditions: HEK293, read-out: DAMGO Emax, inhibition of forskolin stimulated cAMP levels
# [4] = biological target: human delta opioid receptors (Homo sapiens, UniProt P41143); assay type: cell-based; conditions: MCAM 20 nM
# Chain of human delta opioid receptors (P41143 whole entry): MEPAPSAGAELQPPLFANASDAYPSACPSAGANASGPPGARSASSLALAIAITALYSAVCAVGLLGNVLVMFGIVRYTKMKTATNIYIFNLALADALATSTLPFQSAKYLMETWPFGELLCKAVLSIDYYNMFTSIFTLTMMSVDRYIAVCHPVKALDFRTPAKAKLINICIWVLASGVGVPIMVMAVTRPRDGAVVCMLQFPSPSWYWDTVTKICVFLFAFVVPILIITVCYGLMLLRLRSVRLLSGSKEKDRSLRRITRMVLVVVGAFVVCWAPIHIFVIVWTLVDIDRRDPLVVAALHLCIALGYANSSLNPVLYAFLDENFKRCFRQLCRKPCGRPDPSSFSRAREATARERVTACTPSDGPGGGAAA
# How it was run: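 HEK293 cells stably co-expressing the GloSensor 22F cAMP sensor and human delta receptor were kept under hygromycin B/G418 selection and plated at 40 000/well. They were loaded 2 h in the dark at 30°C with 450 μg/ml D-luciferin. Antagonist was added 15 min before agonist or during loading; for washout, medium was replaced twice. Luminescence was read at 30°C, 1 Hz: 5 min baseline, 5 min agonist, then 30 min forskolin (10 μM). Results were expressed as % forskolin stimulation; ≥4 experiments, triplicate.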
# kappa opioid receptor = kappa opioid receptor (Rattus norvegicus, UniProt P34975); conditions: in vivo
# Chain of kappa opioid receptor (P34975 whole entry): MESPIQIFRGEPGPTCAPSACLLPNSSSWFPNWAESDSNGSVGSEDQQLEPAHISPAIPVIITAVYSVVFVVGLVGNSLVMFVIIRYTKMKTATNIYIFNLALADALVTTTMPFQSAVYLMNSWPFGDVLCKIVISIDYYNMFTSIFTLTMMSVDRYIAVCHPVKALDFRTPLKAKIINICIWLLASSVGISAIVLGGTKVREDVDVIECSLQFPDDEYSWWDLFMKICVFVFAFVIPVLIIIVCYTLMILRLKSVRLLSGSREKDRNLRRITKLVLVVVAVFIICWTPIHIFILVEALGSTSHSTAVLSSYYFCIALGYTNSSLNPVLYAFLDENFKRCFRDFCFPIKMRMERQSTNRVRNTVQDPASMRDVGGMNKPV
# [5] = biological target: human kappa opioid receptors (Homo sapiens, UniProt P41145); assay type: cell-based
# Chain of human kappa opioid receptors (P41145 whole entry): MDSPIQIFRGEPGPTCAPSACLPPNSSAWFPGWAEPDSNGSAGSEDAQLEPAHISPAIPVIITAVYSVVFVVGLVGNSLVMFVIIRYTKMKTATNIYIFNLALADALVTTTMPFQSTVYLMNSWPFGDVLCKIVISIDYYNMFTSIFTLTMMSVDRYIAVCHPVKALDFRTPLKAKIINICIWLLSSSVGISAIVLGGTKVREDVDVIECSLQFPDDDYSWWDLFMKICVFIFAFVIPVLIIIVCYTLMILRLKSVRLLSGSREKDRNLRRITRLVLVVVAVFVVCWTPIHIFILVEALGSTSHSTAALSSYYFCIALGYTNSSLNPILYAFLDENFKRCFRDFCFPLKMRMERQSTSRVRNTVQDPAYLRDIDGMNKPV
# mu opioid receptor [6] = conditions: mice treated with MCAM; cited from earlier work
# delta opioid receptor = delta opioid receptor (Rattus norvegicus, UniProt P33533); assay type: in vivo
# Chain of delta opioid receptor (P33533 whole entry): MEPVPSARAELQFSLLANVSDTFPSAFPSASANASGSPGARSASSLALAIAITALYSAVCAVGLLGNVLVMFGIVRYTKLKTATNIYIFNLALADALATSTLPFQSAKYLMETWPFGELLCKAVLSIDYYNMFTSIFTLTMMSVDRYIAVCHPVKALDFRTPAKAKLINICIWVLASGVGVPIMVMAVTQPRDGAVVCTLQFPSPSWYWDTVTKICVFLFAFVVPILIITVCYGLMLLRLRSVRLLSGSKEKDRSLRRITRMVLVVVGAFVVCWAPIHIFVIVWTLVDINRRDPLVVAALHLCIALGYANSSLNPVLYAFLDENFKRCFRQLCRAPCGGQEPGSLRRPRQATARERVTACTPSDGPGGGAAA
# human mu opioid receptor [7] = biological target: T1, human mu opioid receptor; assay type: cell-based; remark: listed apart in the source
# Chain of mu opioid receptor (Rattus norvegicus, UniProt P33535) (P33535 whole entry): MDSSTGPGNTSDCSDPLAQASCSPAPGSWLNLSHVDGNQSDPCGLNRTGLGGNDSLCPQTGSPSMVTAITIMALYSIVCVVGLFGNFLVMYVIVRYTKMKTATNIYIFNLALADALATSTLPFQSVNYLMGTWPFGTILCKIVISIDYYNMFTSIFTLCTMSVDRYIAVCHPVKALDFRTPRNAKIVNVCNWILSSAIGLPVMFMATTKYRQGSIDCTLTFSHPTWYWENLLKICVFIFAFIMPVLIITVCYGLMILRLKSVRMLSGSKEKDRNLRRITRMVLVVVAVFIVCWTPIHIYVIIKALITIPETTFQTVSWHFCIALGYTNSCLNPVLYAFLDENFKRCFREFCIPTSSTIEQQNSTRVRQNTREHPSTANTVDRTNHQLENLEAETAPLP
smiles,measurement,setting,value
"C[C@@H](NC(=O)[C@@H](N)Cc1ccc(O)cc1)C(=O)NCC(=O)N(C)[C@@H](Cc1ccccc1)C(=O)NCCO [DAMGO, [D‐Ala^2,N‐MePhe^4,Gly‐ol^5]‐enkephalin]",effect of agonist on PGE2-stimulated thermal allodynia,"mu opioid receptor [1]; DAMGO 20 μg i.pl., vehicle pretreatment, rat hindpaw",reduced
same,Emax (maximal inhibition of forskolin-stimulated cAMP levels) by DAMGO,human mu opioid receptor [2],43% ± 2% and 46% ± 3% and 48% ± 5%
same,response to DAMGO (inhibition of forskolin-stimulated cAMP levels),human mu opioid receptor [2],essentially abolished
same,Emax,human mu opioid receptor [3],85%
"Cc1ccc(/C=C/C(=O)N[C@@]23CCC(=O)[C@@H]4Oc5c(O)ccc6c5[C@@]42CCN(CC2CC2)[C@@H]3C6)cc1 [MCAM, 14β‐(4′‐methylcinnamoylamido)‐7,8‐dihydro‐N‐cyclopropylmethyl‐normorphinone]",change in the maximal response to DPDPE,[4]; 15 min or 2 h pretreatment,no change
same,rightward shift of the curve for DPDPE by the antagonist,[4]; 15 min or 2 h pretreatment,~ 10 fold
same,effect of washout on antagonism at delta receptors,"[4]; 2 h, then wash",fully reversed
same,effect of antagonist on U50488-mediated antinociceptive response,kappa opioid receptor,did not block
same,effect of antagonist on the antinociceptive response to U50488,kappa opioid receptor,antagonized
same,change in the maximal response to U50488,[5],no change
same,rightward shift of the curve for U50488 by the antagonist,[5],~ 10 fold
same,effect of washout on antagonism at kappa receptors,"[5]; MCAM 50 nM, 2 h, then wash",fully reversed
same,effect of antagonist on the antinociceptive response to DAMGO,"mu opioid receptor [1]; MCAM 0.25 μg/50 μl i.pl., 15 min pretreatment",antagonized
same,effect of antagonist alone on forskolin-stimulated cAMP levels,human mu opioid receptor [2],did not alter
same,effect of washout on antagonism of DAMGO,human mu opioid receptor [2],did not alter
same,effect of washout on the reduction of the DAMGO maximal response,human mu opioid receptor [2],insensitive to washout
same,rightward shift of the morphine concentration response curve by the antagonist,human mu opioid receptor [2],10 fold
same,3H-DAMGO binding in brain tissue,mu opioid receptor [6],reduced
same,effect of antagonist on the antinociceptive response to DPDPE,"delta opioid receptor; MCAM 0.5 μg/50 μl i.pl., 15 min pretreatment",antagonized
same,effect of antagonist on DPDPE-mediated antinociceptive response,delta opioid receptor; tested 24 h after MCAM administration i.pl.,did not block
"COC(=O)/C=C/C(=O)N[C@@H]1CC[C@@]2(O)[C@H]3Cc4ccc(O)c5c4[C@@]2(CCN3CC2CC2)[C@H]1O5 [β‐FNA, β‐funaltrexamine]",rightward shift of the DAMGO curve by the antagonist,human mu opioid receptor [7],about 100 fold
same,effect of antagonist alone on forskolin-stimulated cAMP levels,human mu opioid receptor [2],had no effect
same,effect of washout on antagonism of DAMGO,human mu opioid receptor [2],not sensitive to washout
